Experimental data reported in ChEMBL document CHEMBL1142117, “Triterpene saponins from Bacopa monnieri and their antidepressant effects in two mice models” (2007).
The source made the active and inactive calls. The calls are words filed in the database; no cut-off is given here.

Legend:
Mus musculus [1] = assay: Spontaneous motor activity in ICR mouse at 50 mg/kg, po; type: functional, organism-based; design: dose 50 mg/kg
Method in brief: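 Locomotion of male ICR mice measured 1 h after day-5 oral dose (0.3% CMCNa suspension, daily for 5 days) with an automated activity meter in an open field (35 cm diameter); 3 min adaptation, then counts over 6 min; n=10; means ± SEM compared with vehicle by ANOVA/Dunnett.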

Mus musculus [2] = assay: Antidepressant activity in ICR mouse assessed as reduction of immobility time at 50 mg/kg, po after 5 days by forced swimming test; type: functional; design: scale not given: the % may be the effect or the level left
Method in brief: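 Male ICR mice (18-22 g), housed a week on 12:12 h light-dark cycle; saponins suspended in 0.3% CMCNa, given orally once daily for 5 days; vehicle controls 5 days, fluoxetine (10 mg/kg) once on day 5. 1 h after last dose, mouse placed in water (24 °C, 10 cm deep) 6 min; immobility scored over final 4 min by blinded observer; n=10; means ± SEM, ANOVA/Dunnett.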

Mus musculus [3] = assay: Antidepressant activity in ICR mouse assessed as reduction of immobility time at 50 mg/kg, po after 5 days by tail suspension test; type: functional; design: scale not given: the % may be the effect or the level left
Method in brief: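 Male ICR mice (18-22 g); compounds in 0.3% CMCNa dosed orally daily for 5 days, fluoxetine (10 mg/kg) once on day 5, vehicle group 5 days. One hour after day-5 dose, mouse hung by tail from lever 30 cm high for 6 min; immobility in later 4 min recorded by observer; n=10; one-way ANOVA then Dunnett's t-test.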

With `CC(C)=C[C@@H]1CO[C@]23C[C@@]4(CO2)[C@@H](CC[C@@H]2[C@@]5(C)CC[C@H](O[C@H]6OC[C@H](O)[C@H](O[C@H]7O[C@H](COS(=O)(=O)O)[C@@H](O)[C@H](O)[C@H]7O)[C@H]6O[C@@H]6O[C@@H](CO)[C@H](O)[C@H]6O)C(C)(C)[C@@H]5CC[C@]24C)[C@H]3[C@@]1(C)O` [BACOPASIDE I] the Activity (Mus musculus [1]) was “inactive”, the Activity (Mus musculus [2]) was 75% and the Activity (Mus musculus [3]) was 61%.

With `CC(C)=C[C@@H]1CO[C@]23C[C@@]4(CO2)[C@@H](CC[C@@H]2[C@@]5(C)CC[C@H](O[C@H]6OC[C@H](O)[C@H](O[C@H]7O[C@H](CO)[C@H](O)[C@H](O)[C@H]7O)[C@H]6O[C@@H]6O[C@@H](CO)[C@H](O)[C@H]6O)C(C)(C)[C@@H]5CC[C@]24C)[C@H]3[C@@]1(C)O` [BACOPASAPONSIN C] the Activity (Mus musculus [1]) was “inactive”, the Activity (Mus musculus [2]) was 63% and the Activity (Mus musculus [3]) was 47%.

For `CC(C)=CC1C[C@](C)(O)[C@@H]2[C@@H]3CC[C@@H]4[C@@]5(C)CC[C@H](O[C@@H]6OC[C@H](O)[C@H](O[C@@H]7O[C@H](CO)[C@@H](O)[C@H](O)[C@H]7O)[C@H]6O[C@@H]6O[C@@H](CO)[C@H](O)[C@H]6O)C(C)(C)[C@@H]5CC[C@@]4(C)[C@]34CO[C@@]2(C4)O1` (some centres undefined) [BACOPASIDE VII], the Activity (Mus musculus [1]) was “inactive”, the Activity (Mus musculus [2]) was 20% and the Activity (Mus musculus [3]) was 8%.
